Screening results as filed in PubChem.
An excerpt weighted towards active compounds, which were near 2.6% of everything screened.
E-sel inducer – E-selectin induction on HUVECs; P16581; activation, % at 7.58 µM; HUVEC E-selectin immunofluorescence imaging; normalized: neutral wells 0, TNF-alpha wells 100; 260,000 compounds, 0.37% hits; AID 686992;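 active = mean E-selectin-positive cell signal at least 10% of the positive control, reached in at least 60% of replicates, without over 20% cell loss; inconclusive = no rule given, readout overlaps actives, possibly toxicity-flagged; inactive = the rest, including those meeting only one limit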
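Test system: HUVEC; input: 3,000 HUVEC/well; measured by: immunofluorescence imaging; read-out: % PE-positive cells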
miR-122 sensor – inhibitors of miR-122 in Huh7 cells; 340,000 compounds, 0.3% hits; activation (reporter increase), % at 12.5 µM; AID 602342; Huh7 miR-122 Renilla luciferase sensor, 48 h; neutral wells = 0, positive control = 100;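 active = mean replicate activation score at least 90 and every replicate individually at or above 90; inconclusive = only one of the two criteria met; inactive = neither criterion met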;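 note: higher luciferase means less miR-122 activity so hits act as miR-122 inhibitors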
GSIS activator – GLuc luminescence reporter in INS-1E cells, primary screen for activators of glucose-dependent secretion of insulin; INS-1E GLuc reporter insulin secretion, 2-3 h; activation, % at 16.6 µM; 370,000 compounds, 0.61% hits; AID 743287;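 active = lowest replicate activation of at least 40%, so every replicate reaches that level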;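 note: 0% = median of neutral control wells and 100% = median of IBMX positive control wells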
DENV2 CPE – protects cells from dengue virus 2 cytopathic effect; DENV2-infected cells, cytopathic effect rescue, plate reader; CPE inhibition, % at 9.99 µM; 350,000 compounds, 1.7% hits; AID 651640; in the data active = CPE inhibition above about 20%, passing the limit was not always enough; inconclusive = no clear call, values can overlap the other calls; tested in BHK-21 cells;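 note: 0% = median of neutral control wells and 100% = median of positive control wells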
F508del corr – CFTR F508del correction in bronchial cells. CFBE cells, YFP halide quenching; stimulated with forskolin plus potentiator P3; % fluorescence drop versus neutral controls. activity (quench increase), % at 7.58 µM. 350,000 compounds, 0.36% hits;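 active = mean added fluorescence quench of at least 8% versus neutral control, with both replicates also reaching 8%; inconclusive = only one of the mean or replicate conditions met; inactive = mean below 8% and not both replicates reaching 8%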;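 note: cells transiently co-express mutant CFTR-F508del with the halide-sensitive YFP; corrector assay measuring rescue of mutant channel to the surface after 24 h compound exposure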
ERAP1 inh – blocks human ERAP1 aminopeptidase activity; inhibition, % at 10.7 µM; 340,000 compounds, 0.15% hits; AID 652197; recombinant ERAP1, Leu-AMC fluorescence, 60 min; Q9NZ08;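 active = mean replicate inhibition of at least 30%, or all replicates individually reaching that 30% level; inactive = mean below 30% and not every replicate reaching it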;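 note: 0% = neutral control wells and 100% = L-leucinethiol positive control wells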
Target sequence (Q9NZ08 whole entry, looked up): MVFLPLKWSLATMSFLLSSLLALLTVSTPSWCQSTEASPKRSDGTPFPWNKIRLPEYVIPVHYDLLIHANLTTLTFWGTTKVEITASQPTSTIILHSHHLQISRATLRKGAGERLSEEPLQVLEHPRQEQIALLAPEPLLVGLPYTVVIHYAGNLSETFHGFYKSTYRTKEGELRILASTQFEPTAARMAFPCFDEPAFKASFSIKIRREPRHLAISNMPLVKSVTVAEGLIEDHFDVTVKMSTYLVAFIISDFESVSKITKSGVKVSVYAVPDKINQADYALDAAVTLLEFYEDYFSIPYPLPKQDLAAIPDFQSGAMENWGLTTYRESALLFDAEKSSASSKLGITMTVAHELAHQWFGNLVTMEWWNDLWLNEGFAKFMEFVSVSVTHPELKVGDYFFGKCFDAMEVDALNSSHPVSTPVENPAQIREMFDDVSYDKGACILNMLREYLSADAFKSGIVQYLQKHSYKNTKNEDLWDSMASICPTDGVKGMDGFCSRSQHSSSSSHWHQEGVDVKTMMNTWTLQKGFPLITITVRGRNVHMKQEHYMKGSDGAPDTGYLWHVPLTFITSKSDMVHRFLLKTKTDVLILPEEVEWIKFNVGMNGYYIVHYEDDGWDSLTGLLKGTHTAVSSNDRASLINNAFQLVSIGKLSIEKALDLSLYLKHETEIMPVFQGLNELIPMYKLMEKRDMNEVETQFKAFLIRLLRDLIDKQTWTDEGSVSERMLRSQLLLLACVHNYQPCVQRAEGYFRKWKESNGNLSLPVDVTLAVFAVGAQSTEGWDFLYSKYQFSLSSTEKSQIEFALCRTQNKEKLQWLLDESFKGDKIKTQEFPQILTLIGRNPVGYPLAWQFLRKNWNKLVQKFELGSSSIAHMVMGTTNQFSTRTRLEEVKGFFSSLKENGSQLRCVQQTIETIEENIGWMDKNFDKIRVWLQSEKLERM
Active calls of the source: *; ? = inconclusive; . = not tested or not shown; ! = not active in a repeat; [ ] = another dose, or the depositor's remark.

SMILES	E-sel inducer	miR-122 sensor	GSIS activator	DENV2 CPE	F508del corr	ERAP1 inh
Cc1cc(S(=O)(=O)NCc2ccco2)c(C)cc1Cl	-1	67	-32	6	1	0
CCOc1cc(N2CCOCC2)c(OCC)cc1NC(=O)c1ccc(S(=O)(=O)N2CC(C)OC(C)C2)cc1 (stereo unspecified)	131*	.	-15	0	-5	0
C[C@@H]1CN([C@@H](C)CO)C(=O)Cc2cc(NS(=O)(=O)c3cn(C)cn3)ccc2O[C@H]1CN(C)Cc1ccc(-c2ccccc2)cc1	0	-9[16.7 µM]	-36	26*	0	0
Cc1nc(CCNC(=O)CC2C(=O)NCCN2CC(C)(C)C)nc2c1CCC2 (stereo unspecified)	-1	-6	10	13	-3	-3
CC(=O)N(C)C[C@@H]1Oc2ncc(-c3cccc(C#N)c3)cc2C(=O)N([C@H](C)CO)C[C@H]1C	0	-7[16.7 µM]	27	-6	.	1
CC(=O)N(C)C[C@@H]1Oc2cc(-c3cccnc3)ccc2S(=O)(=O)N([C@@H](C)CO)C[C@@H]1C	0	22[16.7 µM]	16	0	.	-1
Cc1cccc(NC(=O)c2ccc(OCc3c(C)noc3C)cc2)c1C	.	0	137*	-4	-3	-1
O=C(Cc1cccc(NC(=O)C2CCCN(C(=O)C3CC3)C2)c1)Nc1cccc(C(=O)N2CCCC2)c1 (stereo unspecified)	0	-3	10	-12	-1	-3
Cc1ccc(S(=O)(=O)N[C@H]2CC[C@H](CCNC(=O)C3CCCC3)O[C@H]2CO)cc1	0	18[16.7 µM]	9	27*	2	-1
C[C@@H]1CN([C@@H](C)CO)C(=O)c2cccc(NS(=O)(=O)c3ccc(F)cc3)c2O[C@H]1CN(C)S(=O)(=O)c1cn(C)cn1	0	5[16.7 µM]	-1	-2	-2	-1
Cc1cccc(NC(=O)C2(c3cccs3)CCOCC2)c1	0	-1	6	.	.	.
Cc1cc(C)c2[nH]c(O)c(N=NC(=S)NCC3CCCO3)c2c1 (stereo unspecified)	-1	1	69*	.	.	.
Cc1noc(C)c1NC(=O)Nc1ccc2c(c1)CC(=O)N([C@H](C)CO)C[C@@H](C)[C@@H](CN(C)C(=O)Nc1ccccc1)O2	0	4[16.7 µM]	11	-9	-2	5
C[C@@H]1CCCCO[C@@H](CN(C)S(=O)(=O)c2ccc(Cl)cc2)[C@H](C)CN([C@H](C)CO)C(=O)c2cc(NC(=O)Nc3ccc4c(c3)OCO4)ccc2O1	0	-3[16.7 µM]	0	6	2	-2
C[C@@H]1CN([C@@H](C)CO)C(=O)c2cccc(NC(=O)C3CCCCC3)c2O[C@H]1CN(C)Cc1ccc2c(c1)OCO2	0	40[16.7 µM]	-4	21*	1	0
C[C@H](CO)N1C[C@H](C)[C@@H](CN(C)C(=O)Nc2ccc3c(c2)OCO3)Oc2c(NS(=O)(=O)c3ccc(F)cc3)cccc2C1=O	1	-2	6	48*!	-2	1
COc1ccc(OCc2nnc3n2N=C(c2ccc(OC)cc2)CS3)cc1	0	2	45*	-4	1	-2
O=C(c1ccc2c(c1)OCO2)N1CC2(C1)[C@@H](c1ccccc1)[C@@H](CO)N2C(=O)C1CC1	0	.	-12	-6	0	-2
C[C@H](CO)N1C[C@H](C)[C@H](CN(C)S(=O)(=O)c2ccc(Cl)cc2)OCCCC[C@H](C)Oc2ccc(NC(=O)NC3CCCCC3)cc2C1=O	0	-7[16.7 µM]	-4	50*	-6	2
Cc1noc(C)c1NC(=O)N(C)C[C@@H]1Oc2ncc(C#CC(C)C)cc2C(=O)N([C@H](C)CO)C[C@H]1C	0	2[16.7 µM]	0	13	1	1
CC1Cc2nc(SCC(=O)N3CCOCC3)n(-c3ccccc3)c(=O)c2S1 (stereo unspecified)	2	.	3	1	8.3*	1
CC(=O)Nc1cccc(/C(C)=N/NC(=O)c2cccc(S(=O)(=O)N3CCCC3)c2)c1	0	1	7	25*	4	-1
O=S(=O)(NCCc1ccccc1)c1cccc(S(=O)(=O)N2CCOCC2)c1	.	150*	.	.	.	.
Cc1ccc(C(=O)O/N=C(\N)c2ccccn2)cc1	.	4	4	29*	-1	0
Cc1ccnc(NC(=O)C(Cc2ccccc2)NC(=O)c2ccccc2)c1 (stereo unspecified)	1	8	.	38*	-3	-2
SMILES	E-sel inducer	miR-122 sensor	GSIS activator	DENV2 CPE	F508del corr	ERAP1 inh
CC1CCc2cc(F)cc3c(=O)c(C(=O)O)cn1c23 (stereo unspecified)	0	9	.	-4	3	38*
C[C@H]1CN([C@@H](C)CO)C(=O)CCCn2cc(nn2)CO[C@H]1CN(C)C(=O)NC1CCCC1	0	-3[16.7 µM]	6	17	2	1
Cc1noc(C)c1NC(=O)Nc1cccc2c1O[C@H](CN(C)S(=O)(=O)c1cn(C)cn1)[C@@H](C)CN([C@H](C)CO)C2=O	0	-3[16.7 µM]	7	13	2	1
CC(C)(C)c1ccc(S(=O)(=O)Nc2ccc(C(O)(C(F)(F)F)C(F)(F)F)cc2)cc1	.	103*	.	-9	0	-2
O=C(O)c1ccc(N=NN2CCCC2)cc1	.	.	8	-2	-2	-1
COc1ccc(C(C)=O)cc1CSc1nnc(Nc2ccc(C)cc2)s1	.	24	.	47*	.	0
Cc1ccc(Cn2c(N)c(S(=O)(=O)c3cccs3)c3nc4ccccc4nc32)cc1	.	27	.	.	.	.
Cc1oc2c(c(C)cc3oc(=O)c(CC(=O)N[C@H](C(=O)O)C(C)C)c(C)c32)c1C	.	-2	-6	-2	1	35*
CCCCn1c(NC(C)CC)nc2c1c(=O)[nH]c(=O)n2C (stereo unspecified)	.	.	129*	.	.	.
C[C@H]1CCCCO[C@H](CN(C)Cc2ccccc2)[C@@H](C)CN([C@@H](C)CO)C(=O)c2cc(NC(=O)Nc3ccc(C(F)(F)F)cc3)ccc2O1	0	-30[16.7 µM]	23	39*	3	-2
COc1ccc(S(=O)(=O)Nc2cccc3c2O[C@@H](CN(C)S(C)(=O)=O)[C@@H](C)CN([C@@H](C)CO)C3=O)cc1	-3	8[16.7 µM]	3	120*	1	-1
CC(C)NC(=O)N(C)C[C@@H]1OCCCC[C@@H](C)Oc2ccc(NC(=O)CCC(F)(F)F)cc2C(=O)N([C@@H](C)CO)C[C@@H]1C	3	-3[16.7 µM]	24	-3	-3	2
Cc1cc(C)c(S(=O)(=O)Nc2ccc3c4c(cccc24)CC3)c(C)c1	.	111*	-32	.	.	.
CCN(CC(=O)Nc1c(F)cccc1F)C(=O)C1CCN(S(=O)(=O)c2ccc(F)cc2)CC1	.	.	2	28*	-7	0
O=C(NCC[C@@H]1CC[C@@H](NS(=O)(=O)Cc2ccccc2)[C@H](CO)O1)C1CC1	0	.	5	1	-1	2
C[C@@H]1CN([C@@H](C)CO)C(=O)Cc2cc(NC(=O)Nc3ccccc3)ccc2O[C@H]1CN(C)Cc1ccc(Cl)c(Cl)c1	0	-10[16.7 µM]	-36	38*	-6	8
